ChEMBL document CHEMBL4350966 (J Med Chem, 2019)

These molecules were tested against T1, fMet-Leu-Phe receptor (Homo sapiens, UniProt P21462) (assay: Biased agonist activity at human FPR1 expressed in FlpIn-CHO cells assessed as stimulation of ERK1/2 phosphorylation measured after 7 mins by Alphascreen assay). Conditions: read-out: pEC50 (converted).
T1 sequence (P21462 whole entry): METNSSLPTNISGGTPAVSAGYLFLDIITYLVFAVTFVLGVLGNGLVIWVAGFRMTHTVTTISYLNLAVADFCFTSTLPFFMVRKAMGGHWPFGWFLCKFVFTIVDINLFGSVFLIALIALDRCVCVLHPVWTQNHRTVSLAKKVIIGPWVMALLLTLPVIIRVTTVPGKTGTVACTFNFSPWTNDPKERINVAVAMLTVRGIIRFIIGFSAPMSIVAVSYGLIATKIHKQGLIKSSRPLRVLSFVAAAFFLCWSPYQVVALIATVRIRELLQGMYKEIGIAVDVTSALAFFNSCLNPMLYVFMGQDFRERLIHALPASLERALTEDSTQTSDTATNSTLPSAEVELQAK
Format: cell-based
How it was run: (§1)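 Agonist transduction coefficients (Log(τ/KA)) for each signaling output estimated with an extension of the Black-Leff operational model. Values normalized to a reference ligand and to Ca2+ mobilization as reference pathway, giving ΔLog(τ/KA) and Log(bias factors). Data are mean ± SEM of 4 independent experiments, each performed in duplicate.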

SMILES | EC50
COc1ccccc1Cc1cc(C)nn(CC(=O)Nc2ccccc2Cl)c1=O | > 100 µM
CCCCC(C(=O)Nc1ccc(Br)cc1)n1nc(C)cc(Cc2cccc(OC)c2OC)c1=O (stereo not drawn) | 0.245 µM
CCCCC(C(=O)Nc1ccc(Cl)cc1)n1nc(C)cc(Cc2cccc(OC)c2)c1=O (stereo not drawn) | 0.126 µM
CCC(C(=O)Nc1ccc(Cl)cc1)n1nc(C)cc(Cc2ccccc2OC)c1=O (stereo not drawn) | 1.86 µM
COc1cccc(Cc2cc(C)nn(CC(=O)Nc3ccc(Cl)cc3)c2=O)c1OC | 0.17 µM
COc1ccccc1Cc1cc(C)nn(CC(=O)Nc2cccc(Cl)c2)c1=O | > 100 µM
COc1ccccc1Cc1cc(C)nn(CC(=O)Nc2c(F)cc(Cl)cc2F)c1=O | > 100 µM
COc1ccccc1Cc1cc(C)nn(C(C(=O)Nc2ccc(Cl)cc2)C2CC2)c1=O (stereo not drawn) | > 100 µM
COc1ccccc1Cc1cc(C)nn(CC(=O)Nc2ccc(Cl)cc2F)c1=O | > 100 µM

Second part, the molecule after the results:

EC50 | SMILES
6.31 µM | CCCC(C(=O)Nc1ccc(Cl)cc1)n1nc(C)cc(Cc2ccccc2OC)c1=O (stereo not drawn)
5.62 µM | COc1cccc(Cc2cc(C)nn(CC(=O)Nc3ccc(Cl)cc3F)c2=O)c1

Each molecule was assayed against T1, fMet-Leu-Phe receptor (assay: Biased agonist activity at human FPR1 expressed in FlpIn-CHO cells assessed as intracellular calcium mobilization by Fluo-4-AM dye based fluorescence assay). Conditions: read-out: pEC50 (converted).
Format: functional, cell-based
How it was run: as §1

SMILES | EC50
Cc1cc(Cc2ccccc2F)c(=O)n(C(C)C(=O)Nc2ccc(Br)cc2)n1 (stereo not drawn) | > 100 µM
COc1ccccc1Cc1cc(C)nn(C(C)C(=O)Nc2ccc(Br)cc2)c1=O (stereo not drawn) | > 100 µM
COc1ccccc1Cc1cc(C)nn(CC(=O)Nc2ccccc2Cl)c1=O | > 100 µM
CCCCC(C(=O)Nc1ccc(Br)cc1)n1nc(C)cc(Cc2cccc(OC)c2OC)c1=O (stereo not drawn) | 0.00646 µM
CCCCC(C(=O)Nc1ccc(Cl)cc1)n1nc(C)cc(Cc2cccc(OC)c2)c1=O (stereo not drawn) | 5.25 µM
COc1cccc(Cc2cc(C)nn(C(C)C(=O)Nc3ccc(F)cc3)c2=O)c1 (stereo not drawn) | > 100 µM
CCC(C(=O)Nc1ccc(Cl)cc1)n1nc(C)cc(Cc2ccccc2OC)c1=O (stereo not drawn) | > 100 µM
COc1cccc(Cc2cc(C)nn(CC(=O)Nc3ccc(Cl)cc3)c2=O)c1OC | 0.224 µM
COc1ccccc1Cc1cc(C)nn(CC(=O)Nc2cccc(Cl)c2)c1=O | > 100 µM
COc1ccccc1Cc1cc(C)nn(CC(=O)Nc2ccc(Cl)cc2)c1=O | > 100 µM
COc1ccccc1Cc1cc(C)nn(CC(=O)Nc2c(F)cc(Cl)cc2F)c1=O | > 100 µM
COc1ccccc1Cc1cc(C)nn(C(C(=O)Nc2ccc(Cl)cc2)C2CC2)c1=O (stereo not drawn) | > 100 µM
COc1ccccc1Cc1cc(C)nn(CC(=O)Nc2ccc(Cl)cc2F)c1=O | > 100 µM
Cc1cc(Cc2cccc(F)c2)c(=O)n(C(C)C(=O)Nc2ccc(Br)cc2)n1 (stereo not drawn) | > 100 µM

Further lines, results first:

EC50 | SMILES
> 100 µM | CCc1ccc(NC(=O)Cn2nc(C)cc(Cc3ccccc3OC)c2=O)cc1
> 100 µM | COc1cccc(Cc2cc(C)nn(C(C)C(=O)Nc3cccc(F)c3)c2=O)c1 (stereo not drawn)
> 100 µM | COc1ccc(Cc2cc(C)nn(C(C)C(=O)Nc3ccc(Br)cc3)c2=O)cc1 (stereo not drawn)
6.31 µM | COc1ccc(OC)c(Cc2cc(C)nn(CC(=O)Nc3ccc(Cl)cc3)c2=O)c1
9.77 µM | CCCC(C(=O)Nc1ccc(Cl)cc1)n1nc(C)cc(Cc2ccccc2OC)c1=O (stereo not drawn)
> 100 µM | Cc1cc(Cc2ccc(F)cc2)c(=O)n(C(C)C(=O)Nc2ccc(Br)cc2)n1 (stereo not drawn)
> 100 µM | COc1cccc(Cc2cc(C)nn(CC(=O)Nc3ccc(Cl)cc3F)c2=O)c1
> 100 µM | COc1ccc(NC(=O)Cn2nc(C)cc(Cc3ccccc3OC)c2=O)cc1
